Measured values from ChEMBL document CHEMBL1134668, “Hydrazinonaphthalene and azonaphthalene thrombopoietin mimics are nonpeptidyl promoters of megakaryocytopoiesis” (J Med Chem, 2001).

Columns and labels:
[1] = molecular target: T1, Thrombopoietin receptor (Homo sapiens) (UniProt P40238); assay: Thrombopoietin luciferase activity in BAF-3 cells; type: cell-based; conditions: BaF3
T1 sequence (whole entry): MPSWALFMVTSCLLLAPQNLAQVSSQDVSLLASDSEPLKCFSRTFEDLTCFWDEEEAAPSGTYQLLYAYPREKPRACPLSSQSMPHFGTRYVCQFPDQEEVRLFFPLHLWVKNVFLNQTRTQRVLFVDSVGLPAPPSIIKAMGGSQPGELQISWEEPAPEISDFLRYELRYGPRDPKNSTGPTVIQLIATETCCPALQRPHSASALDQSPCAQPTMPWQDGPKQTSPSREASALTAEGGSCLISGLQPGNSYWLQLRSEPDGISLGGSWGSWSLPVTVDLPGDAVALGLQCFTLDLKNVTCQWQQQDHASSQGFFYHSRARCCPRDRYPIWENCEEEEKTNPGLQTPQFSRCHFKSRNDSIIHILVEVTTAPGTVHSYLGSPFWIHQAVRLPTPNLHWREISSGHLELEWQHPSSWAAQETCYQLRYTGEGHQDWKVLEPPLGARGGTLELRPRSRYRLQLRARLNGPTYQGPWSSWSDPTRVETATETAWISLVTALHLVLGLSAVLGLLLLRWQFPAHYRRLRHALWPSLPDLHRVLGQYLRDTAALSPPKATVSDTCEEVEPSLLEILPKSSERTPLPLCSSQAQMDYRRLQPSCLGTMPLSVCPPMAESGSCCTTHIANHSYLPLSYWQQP

[2] = Effective concentration required to inhibit UT7/TPO cell proliferation was determined.; type: functional, cell-based; conditions: Homo sapiens
How it was run: (§1)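 UT7/TPO cells kept in IMDM/10% FBS/glutamine plus rhTPO, starved overnight without TPO. Cells (0.2 × 10^6/mL) in starving medium incubated with compounds (0.32% DMSO final) or rhTPO, 37 °C, 5% CO2, 72 h. Pellet DNA content read by BrdU kit. Mean value over control as % of maximal-TPO response, duplicates, plotted vs concentration for EC50.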

[3] = Compound tested for UT7/TPO cell proliferation activity (%TPO) using proliferation assay.; type: functional, Homo sapiens; how it was run: as §1
[4] = molecular target: T2, Thrombopoietin receptor (Homo sapiens, UniProt P40238); assay: Effective concentration for thrombopoietin luciferase activity was determined in BAF-3 cells; type: cell-based, BaF3
T2 sequence (P40238 whole entry): T1 sequence (whole entry)

[5] = Effective concentration (EC50) required to inhibit CD34 cell differentiation; type: functional; conditions: Homo sapiens
How it was run: (§2)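 Human bone marrow CD34+ cells from light density marrow cells (2 × 10^6 cells/mL) in IMDM with 20% v/v FCS and rhSCF 100 ng/mL, cultured with sample or TPO (maximal 100 ng/mL) for 10 days at 5% CO2 and 4% O2. Stained with FITC-anti-CD41 and FITC-anti-IgG1 isotype control, formaldehyde-fixed, flow cytometry; %CD41 = CD41 positive minus isotype positive.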

[6] = Compound tested for CD34+ cell differentiation activity (%TPO) using CD34+ differentiation assay; type: functional, Homo sapiens; how it was run: as §2

| Efficacy [1] [%] | EC50 [4] [nM] | EC50 [5] [nM] | SMILES | EC50 [2] [nM] | Efficacy [3] [%] | Efficacy [6] [%] |
| --- | --- | --- | --- | --- | --- | --- |
| 34 | 2000 | – | Cc1[nH]n(-c2cccc(Cl)c2)c(=O)c1/N=N/c1c(O)cc(S(=O)(=O)O)c2ccccc12 | 500 | 45 | – |
| 100 | 40 | 200 | Cc1ccc(-n2[nH]c(C)c(/N=N/c3c(O)cc(S(=O)(=O)O)c4ccccc34)c2=O)cc1C | – | 90 | 100 |
